# KCNQ1 pot: human KCNQ1 channel potentiation or activation; 310,000 tested, 0.35% active; B-score at 10 µM; CHO-K1 KCNQ1, thallium flux FluxOR fluorescence; active compounds read high; P51787;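 active = fluorescence ratio B-score, a plate-corrected score, at least three library SD, with initial intensity B-score within 5 SD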
#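 System: Stable KCNQ1 CHO-K1 line | Incubation: 90 min dye loading and 20 min compound exposure, both at room temperature | Measure: Ratio B score | Medium: Assay buffer for compound exposure, DMSO matched across wells | Compound dosing: Single-concentration screen | Probe or stimulus: K+/Tl+ depolarizing stimulus | Measured by: Kinetic FluxOR fluorescence, 10 s baseline plus 110 s post-stimulus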
# hERG protect: compounds protecting human hERG from proarrhythmic drug block; Q12809; CHO-hERG, FluxOR thallium flux, dofetilide IC70 present; activation (rescue from dofetilide block), less the hit threshold, % at 10 µM; 310,000 tested, 0.51% active; AID 1511;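 active = activation above the mean of controls blocked by dofetilide plus 5 SD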;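 also: thallium influx through hERG after potassium depolarization seen as dye fluorescence rise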
# KCNQ1 inh: human KCNQ1 channel inhibition; P51787; CHO-K1 KCNQ1, FluxOR thallium flux fluorescence; active compounds read high; B-score at 10 µM; 310,000 tested, 1.3% active; AID 2642;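 active = compounds whose thallium flux B-score, printed positive for inhibition, exceeds three library SD while starting fluorescence stays within three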;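 also: channel opened by potassium depolarization with thallium stimulus after 20 min compound exposure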
# KCNK3 inh: human KCNK3 channel inhibition, primary screen; O14649; CHO-KCNK3 thallium flux, FluxOR fluorescence; active compounds read low; B-score at 10 µM; 340,000 tested, 0.84% active;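 active = B-score under library mean minus 4 SD, starting fluorescence ratio at most library mean plus 5 SD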;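 also: more negative B-score means stronger inhibition of thallium flux through KCNK3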
# KCNK9 inh: blocks the human KCNK9 two-pore domain potassium channel | Q9NPC2 | HEK293 KCNK9, FluxOR thallium flux fluorescence; active compounds read low | B-score at 10 µM | 310,000 tested, 1.2% active | AID 488922;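 active = ratio B-score over 3 SD below the library mean, with starting fluorescence within 5 SD of its mean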;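 also: negative B-score means less thallium flux so channel inhibition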
# Cl transport mod: KCC2 (human) Cl- transport modulation; Q9H2X9; AID 1456; KCC2 cells, thallium flux FluoZin-2 fluorescence; B-score of Tl+ flux slope (higher = more flux/activation; lower = inhibition) at 10 µM; 190,000 tested, 2.2% active;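 active = thallium flux slope and its plate-corrected score both differing from the plate sample mean at a set confidence after two filtering rounds, in either direction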;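 also: slope of fluorescence scaled to starting intensity during 10 to 20 s after thallium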
# Starred values were filed as active, the others as inactive; i = inactive; · = no result shown. The list is not random: actives were taken first. Their share in the collection is about 4.1%.
SMILES,KCNQ1 pot,hERG protect,KCNQ1 inh,KCNK3 inh,KCNK9 inh,Cl transport mod
O=C(CNC(=O)c1ccccc1)NCc1ccc(Cl)cc1,18*,28*,i,i,i,-0.57
Oc1c(Cl)cc(Cl)cc1C=Nc1ccc(Br)cc1,i,5.0*,i,i,i,-1.6
Cc1ccc(S(=O)(=O)NC(CC(C)C)C(=O)N2CCN(C/C=C/c3ccccc3)CC2)cc1 (stereo not given),·,·,·,i,·,·
O=C(Nc1cc(-c2ccccc2)sc1C(=O)O)c1cccc(F)c1,i,-11,6*,i,i,·
O=C(C[n+]1ccc(-c2cc(C(=O)Nc3cccc(C(F)(F)F)c3)c3ccccc3n2)cc1)c1cccc([N+](=O)[O-])c1,i,-20,7*,i,i,0.19
COc1ccc2c(c1)[nH]c1c(N3CCN(Cc4ccc5c(c4)OCO5)CC3)ncnc12,i,-36,9*,i,i,·
COc1ccc(CCNC(=O)C(=O)NCC2OCCN2C(=O)c2ccc(Cl)cc2)cc1OC (stereo not given),i,-5,i,i,i,·
CC1CCCCC1Nc1nc2ccc(Cl)cc2n2cnnc12 (stereo not given),i,-16,i,i,i,·
O=[N+]([O-])c1ncccc1OCc1ccc(Cl)c(Cl)c1,i,-10,i,i,i,·
CCC(=O)Oc1ccc(C/C(=N\O)c2ccc(O)cc2O)o1,i,-6,7*,i,i,·
Cc1cc2ccccn2c1C(=O)c1ccc(F)cc1,i,-6,i,i,-7.2*,·
CC(C)c1ccc(OCC(=O)NNC(=S)NC(=O)c2cccs2)c(Br)c1,30*,-12,i,i,i,·
Cc1ccc(/C=N/n2c(-c3cccs3)n[nH]c2=S)cc1,i,1,i,i,i,30*
CCCCN1C(=O)C(=Nc2cccc3cnccc23)c2ccccc21,i,-14,i,i,-7.2*,-1.6
COc1ccc(-n2c(SC(C)C(=O)Nc3ncc(Cl)cc3Cl)nc3ccccc32)cc1 (stereo not given),i,-14,i,i,-16*,-2.5
O=C(NNC(=O)c1ccc2ccccc2c1)c1cccc(Br)c1,·,·,·,i,·,·
Cc1ccc(NC(=O)CSc2nn(-c3ccc(Cl)cc3)c(=S)s2)cc1S(=O)(=O)N(C)C,i,-11,6*,i,i,0.064
CCSC1=N/C(=C\c2ccc(C(=O)O)cc2)C(=O)S1,i,-14,i,i,i,-0.0071
O=C(COc1cccc(C(F)(F)F)c1)Nc1ccccc1N1CCCCC1,i,-15,i,i,-7.8*,·
Cc1onc(-c2ccccc2)c1C(=O)NNC(=O)c1ccccc1,·,·,·,i,·,·
CN(C)CCNC(=O)c1ccc2c(c1)N(Cc1ccc(F)cc1)CCS2,i,-7,i,i,i,·
C=C1[C@@H](C)C2[C@H](Cc3ccccc3)NC(=O)[C@]23OC(=O)CC[C@H](O)CCC[C@H](C)C/C=C/[C@H]3[C@@H]1O (stereo not given in full),60*,-10,i,·,i,-1.5
Cc1nnc(SCc2cc(=O)oc3cc(O)ccc23)n1Cc1ccccc1,i,11*,i,i,i,-0.12
O=C(Nc1cc(Sc2ccccn2)cc([N+](=O)[O-])c1)c1ccc(Cl)cc1,i,-4,i,i,i,-1.1
CCCn1c(N)c(C(=S)NC(=O)C2CC2)c(=O)n(C)c1=O,·,·,·,i,·,14*
SMILES,KCNQ1 pot,hERG protect,KCNQ1 inh,KCNK3 inh,KCNK9 inh,Cl transport mod
O=C(CSc1nc2ccsc2c(=O)n1Cc1ccccc1)NCC1CCCO1 (stereo not given),i,-12,i,i,i,-0.82
O=C(CNC(=S)NC(=O)c1ccco1)c1ccccc1,i,-6,i,i,i,5.5*
COCCNC(=O)c1onc(CSc2ccccn2)c1C(=O)NCCOC,i,-8,i,i,i,·
Cc1ccc(S(=O)(=O)Oc2ccccc2/C=C2/SC(=O)NC2=O)cc1,i,-11,9*,i,i,-3.1
Cc1ccc(-n2ncc3c(SCc4ccccc4)ncnc32)cc1,i,8.6*,i,i,i,22*
Cc1cc(OCC(=O)OCC(=O)NCC2CCCO2)ccc1Cl (stereo not given),·,·,·,i,·,·
CC(Oc1ccc(Br)cc1Br)C(=O)Nc1cccnc1 (stereo not given),i,12*,i,i,i,·
Oc1c(Br)cc(Br)cc1C=Nc1ccc2c(c1)OCO2,14*,-4,i,i,i,-0.51
O=C(CSc1nnc(-c2ccncc2)n1Cc1ccco1)Nc1ccccc1F,i,-6,i,i,-6.9*,-0.028
CCN(C(=S)NC(=O)C1CC1)c1ccccc1,i,-15,i,i,i,·
Cc1ccc(C(=O)N(C)CCOc2ccccc2)cc1S(=O)(=O)N1CCCCC1,·,·,·,i,·,·
O=C(c1cccc(S(=O)(=O)Nc2ccc(F)cc2)c1)N1CCCC1,·,·,·,i,·,·
COc1ccc([C@H]2CC(=O)C=C(c3cccc4c3Oc3ccccc3S4)C2)cc1OC,·,·,·,i,·,·
CN(C(=O)CSc1nc2scc(-c3ccccc3)c2c(=O)[nH]1)c1ccccc1,·,·,·,i,·,·
COc1ccc(-c2nn(-c3ccccc3)cc2C(=O)NCCCn2ccnc2)cc1,i,-2,i,i,i,-1.1
Cc1cccc(OC(C)C(=O)N2CCN(Cc3ccc4c(c3)OCO4)CC2)c1 (stereo not given),i,-8,i,i,i,·
CS(=O)(=O)N1CCN(c2ccccc2NC(=O)Cc2ccccc2)CC1,i,-11,i,i,i,0.081
Cc1ccc(S(=O)(=O)N2CCN(C(=O)CSc3ccc(Cl)cc3)CC2)cc1,i,-3,i,i,i,·
COc1ccc(-c2ncc(CN3CCN(CCC(C)C)C(CCO)C3)cn2)cc1 (stereo not given),i,-12,i,i,i,·
N#Cc1cccc(NC(=O)CCc2ccc(S(=O)(=O)N3CCOCC3)cc2)c1,·,·,·,i,·,·
COc1ccc(OC)c(C(=O)NC(CC(N)=O)c2ccc(N3CCN(c4ccccn4)CC3)c([N+](=O)[O-])c2)c1 (stereo not given),i,-11,i,i,i,·
